Legend:
Mus musculus = species on record: Mus musculus; test: Analgesic activity in mouse by acetic acid writhing test; type: functional
[1] = Displacement of [3H]di-o-tolylgluanidine from sigma 2 receptor in rat liver membranes at 1 uM after 2 hrs by scintillation counting; conditions: Membrane
[2] = biological target: Sigma non-opioid intracellular receptor 1 (Cavia porcellus, UniProt Q60492); test: Displacement of [3H]-(+)-pentazocine from sigma 1 receptor in guinea pig brain membranes after 2 hrs by scintillation counting; type: cell membranes, Membrane
Chain of Sigma non-opioid intracellular receptor 1 (Q60492 whole entry): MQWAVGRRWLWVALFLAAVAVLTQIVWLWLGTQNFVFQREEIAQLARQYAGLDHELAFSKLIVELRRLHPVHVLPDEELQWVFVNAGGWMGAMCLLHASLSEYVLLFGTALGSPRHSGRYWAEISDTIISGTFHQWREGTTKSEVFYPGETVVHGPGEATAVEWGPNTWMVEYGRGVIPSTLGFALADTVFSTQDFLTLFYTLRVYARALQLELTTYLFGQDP

[3] = Selectivity ratio of Ki for sigma 2 receptor in rat liver membranes to Ki for sigma 1 receptor in guinea pig brain membranes; type: cell membranes
[4] = Displacement of [3H]di-o-tolylgluanidine from sigma 2 receptor in rat liver membranes after 2 hrs by scintillation counting; type: cell membranes, Membrane
Summary of the method: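 Rat liver membranes (sucrose homogenate; pellet held 30 min at room temperature in 50 mM TRIS pH 8.0; 100 µg protein) incubated with 3 nM [3H]DTG and test compound at 10^-10 to 10^-5 M, at room temperature for 120 min. […] Nonspecific binding with 10 µM DTG. Filtration, then scintillation counting. Duplicates. Ki by Cheng-Prusoff from IC50, mean ± SEM, n = 3.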

[5] = biological target: Sigma non-opioid intracellular receptor 1 (Cavia porcellus) (UniProt Q60492); test: Displacement of [3H]-(+)-pentazocine from sigma 1 receptor in guinea pig brain membranes at 1 uM after 2 hrs by scintillation counting; type: cell membranes; conditions: Membrane
Chain of Sigma non-opioid intracellular receptor 1 (Cavia porcellus) (Q60492 whole entry): as above
Summary of the method: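 Guinea pig brain membranes (about 100 µg protein) incubated with 2 nM [3H]-(+)-pentazocine and 1 µM test compound in 50 mM TRIS pH 7.4 at 37 °C for 120 min. Filtered, then counted by scintillation. […] Result given as % inhibition of radioligand binding.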

Structure (SMILES) | ED50 (Mus musculus) [mg/kg] | inhibition [1] [%] | Ki [2] [nM] | Ratio Ki [3] | Ki [4] [nM] | inhibition [5] [%]
CN1CCC2Cc3ccccc3C(C1)O2 (stereo not drawn) | 20 | – | – | – | – | –
OCCC1Cc2ccccc2C2(CCN(Cc3ccccc3)CC2)O1 (racemic) | – | 0 | 20 | – | – | –
COC(=O)C[C@@H]1Cc2ccccc2[C@H](CCN2CCCC2)O1 (racemic) | – | 0 | > 1000 | – | – | –
OCC[C@@H]1Cc2ccccc2[C@H](CCN2CCC(c3ccccc3)CC2)O1 (racemic) | – | – | 52 | 0.4 | 20 | –
COC(=O)CC1Cc2ccccc2C2(CCN(CCCc3ccccc3)CC2)O1 (racemic) | – | – | 39 | 15 | 610 | –
COC(=O)C[C@@H]1Cc2ccccc2[C@H](CCN2CCCCC2)O1 (racemic) | – | – | 519 | – | – | –
COC(=O)C[C@@H]1Cc2ccccc2[C@H](CN2CCC(c3ccccc3)CC2)O1 (racemic) | – | – | 673 | 1.2 | 785 | –
CCCCCCCCN1CCC2(CC1)OC(CCO)Cc1ccccc12 (racemic) | – | – | 26 | 9 | 234 | –
CCCCN1CCC2(CC1)OC(CCO)Cc1ccccc12 (racemic) | – | 13 | 60 | – | – | –
COC(=O)C[C@@H]1Cc2ccccc2[C@H](CN2CCCCC2)O1 (racemic) | – | 7 | 510 | – | – | –
OCCC1Cc2ccccc2C2(CCN(CCCc3ccccc3)CC2)O1 (racemic) | – | – | 20 | 30 | 617 | –
COC(=O)C[C@@H]1Cc2ccccc2[C@H](CCN2CCC(c3ccccc3)CC2)O1 (racemic) | – | – | 38 | 2.8 | 107 | –
CCN1CCC2(CC1)OC(CCO)Cc1ccccc12 (racemic) | – | 0 | – | – | – | 0
OCC[C@@H]1Cc2ccccc2[C@H](CCN2CCCCC2)O1 (racemic) | – | 14 | – | – | – | 4
Cc1ccccc1NC(=N)Nc1ccccc1C [DITOLYLGUANIDINE] | – | – | – | – | 20.2 | –

Reference: ChEMBL document CHEMBL3826898, “Oxa-Pictet-Spengler reaction as key step in the synthesis of novel σ receptor ligands with 2-benzopyran structure” (Bioorg Med Chem, 2016)
